The values that follow come from ChEMBL document CHEMBL1139305, “Design, synthesis and pharmacological screening of novel antihypertensive agents using hybrid approach” (Bioorg Med Chem, 2009).

The subject of test [1] is Rattus norvegicus. Nature of the test: Effect on heart rate in anesthetized Wistar rat assessed as number of Q-T-intervals at 40 mg/kg, ip after 30 mins by electrocardiography. Format: functional. Particulars: route intraperitoneal. A digest of the protocol:
(§1)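 Wistar rats (250–300 g) anaesthetised with thiopental 60 mg/kg ip, then given compound ip at 40 mg/kg in 0.5% aqueous methyl cellulose. ECG recorded by transducer, with heart rate (beats/min) and P–Q, QRS and Q–T intervals (ms) taken at 0, 15, 30, 45 and 60 min after dosing.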

The test system of test [2] is Rattus norvegicus. Nature of the test: Effect on heart rate in anesthetized Wistar rat assessed as number of P-Q-intervals at 40 mg/kg, ip after 45 mins by electrocardiography. The class given is functional. The conditions noted are these: route intraperitoneal. In outline: as §1
Test [3] deals with Rattus norvegicus. Nature of the test: Effect on heart rate in anesthetized Wistar rat assessed as number of beats per minutes at 40 mg/kg, ip after 30 mins by electrocardiography. Format: functional. Particulars: route intraperitoneal. In outline:
as §1

The test system of test [4] is Rattus norvegicus. Nature of the test: Effect on heart rate in anesthetized Wistar rat assessed as number of beats per minutes at 40 mg/kg, ip after 60 mins by electrocardiography. The class given is functional. Particulars: route intraperitoneal. A digest of the protocol:
as §1

The species entered for test [5] is Rattus norvegicus. Nature of the test: NO release in Wistar rat by Griess reagent assay in presence of L-cysteine relative to control.
Test [6] concerns Rattus norvegicus. Nature of the test: Effect on heart rate in anesthetized Wistar rat assessed as number of P-Q-intervals at 40 mg/kg, ip after 30 mins by electrocardiography. The conditions noted are these: route intraperitoneal. Format: functional. A digest of the protocol: as §1
The test system of test [7] is Rattus norvegicus. Nature of the test: Effect on heart rate in anesthetized Wistar rat assessed as number of Q-T-intervals at 40 mg/kg, ip after 15 mins by electrocardiography. The class given is functional. Particulars: route intraperitoneal. In outline:
as §1

In test [8] the test system is Rattus norvegicus. Nature of the test: Effect on heart rate in anesthetized Wistar rat assessed as number of beats per minutes at 40 mg/kg, ip after 45 mins by electrocardiography. Format: functional. Particulars: route intraperitoneal. A digest of the protocol:
as §1

The test system of test [9] is Rattus norvegicus. Nature of the test: Effect on heart rate in anesthetized Wistar rat assessed as number of P-Q-intervals at 40 mg/kg, ip after 60 mins by electrocardiography. Particulars: route intraperitoneal. The class given is functional. In outline:
as §1

Test [10] has as its system Rattus norvegicus. Nature of the test: Cardiovascular effect in anaesthetized Wistar rat assessed as mean arterial pressure at 40 mg/kg, ip after 60 mins. The class given is functional, Artery. Particulars: route intraperitoneal. A digest of the protocol:
(§2)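 Adult normotensive Wistar rats (250–300 g) under thiopental (60 mg/kg ip). Right carotid artery cannulated with a heparinised catheter (20 IU/mL in saline, flushed every 30 min) connected to a pressure transducer. Measurement began one hour after surgery. Compound given ip at 40 mg/kg in 0.5% methyl cellulose, with mean arterial pressure read at 0, 15, 30, 45 and 60 min.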

Test [11] relates to Rattus norvegicus. Nature of the test: Effect on heart rate in anesthetized Wistar rat assessed as number of QRS complex at 40 mg/kg, ip after 15 mins by electrocardiography. The class given is functional. The conditions noted are these: route intraperitoneal. In outline: as §1
Test [12] has as its system Rattus norvegicus. Nature of the test: Effect on heart rate in anesthetized Wistar rat assessed as number of QRS complex at 40 mg/kg, ip after 30 mins by electrocardiography. Format: functional. The conditions noted are these: route intraperitoneal. A digest of the protocol: as §1
The subject of test [13] is Rattus norvegicus. Nature of the test: Cardiovascular effect in anaesthetized Wistar rat assessed as mean arterial pressure at 40 mg/kg, ip after 45 mins. The class given is functional, Artery. The conditions noted are these: route intraperitoneal. In outline:
as §2

Test [14] relates to Rattus norvegicus. Nature of the test: Vasorelaxation activity […] assessed as inhibition of norepinephrine-induced contraction of aorta ring at 0.1 mg/ml. Format: functional. In outline:
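Isolated Wistar rat aorta rings in physiological salt solution at 37 °C, gassed 95% O2/5% CO2, isometric tension, 60 min equilibration. After contraction plateau, test compound (0.1 mg/mL) added cumulatively; EC50 (g/mL) derived from cumulative concentration–response curves against norepinephrine.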

In test [15] the test system is Rattus norvegicus. Nature of the test: Effect on heart rate in anesthetized Wistar rat assessed as number of P-Q-intervals at 40 mg/kg, ip after 15 mins by electrocardiography. The class given is functional. The conditions noted are these: route intraperitoneal. In outline: as §1
In test [16] the test system is Rattus norvegicus. Nature of the test: Effect on heart rate in anesthetized Wistar rat assessed as number of Q-T-intervals at 40 mg/kg, ip after 60 mins by electrocardiography. The class given is functional. The conditions noted are these: route intraperitoneal. A digest of the protocol: as §1
Test [17] relates to Rattus norvegicus. Nature of the test: Effect on heart rate in anesthetized Wistar rat assessed as number of Q-T-intervals at 40 mg/kg, ip after 45 mins by electrocardiography. Format: functional. The conditions noted are these: route intraperitoneal. A digest of the protocol:
as §1

The test system of test [18] is Rattus norvegicus. Nature of the test: Effect on heart rate in anesthetized Wistar rat assessed as number of QRS complex at 40 mg/kg, ip after 60 mins by electrocardiography. The class given is functional. Particulars: route intraperitoneal. A digest of the protocol: as §1
Test [19] concerns Rattus norvegicus. Nature of the test: Effect on heart rate in anesthetized Wistar rat assessed as number of QRS complex at 40 mg/kg, ip after 45 mins by electrocardiography. The class given is functional. The conditions noted are these: route intraperitoneal. A digest of the protocol: as §1
Test [20] has as its system Rattus norvegicus. Nature of the test: Effect on heart rate in anesthetized Wistar rat assessed as number of beats per minutes at 40 mg/kg, ip after 15 mins by electrocardiography. The class given is functional. The conditions noted are these: route intraperitoneal. A digest of the protocol:
as §1

Test [21] concerns Rattus norvegicus. Nature of the test: Cardiovascular effect in anaesthetized Wistar rat assessed as mean arterial pressure at 40 mg/kg, ip after 15 mins. The class given is functional, Artery. Particulars: route intraperitoneal. A digest of the protocol: as §2
Test [22] concerns Rattus norvegicus. Nature of the test: Cardiovascular effect in anaesthetized Wistar rat assessed as mean arterial pressure at 40 mg/kg, ip after 30 mins. The conditions noted are these: route intraperitoneal. Format: functional, Artery. A digest of the protocol:
as §2

Test [23] relates to Rattus norvegicus. Nature of the test: Antiarrhythmic activity in anaesthetized Wistar rat assessed as decrease in BaCl2-induced cardiac rhythm disturbance at 40 mg/kg, ip 60 mins before arrhythmogen challenge. Particulars: Heart. The class given is functional, organism-based. On the set-up: dose 40 mg/kg. A digest of the protocol:
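Rats (thiopental 60 mg/kg ip anaesthesia) given test compound ip at 40 mg/kg, suspended in 0.5% aqueous methyl cellulose, 60 min before iv barium chloride (32 mg/kg) to evoke arrhythmia. Scored by reduction of rhythm disturbances (premature ventricular beats, ventricular tachycardia, fibrillation) and mortality.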

Each structure is given as a SMILES string. Values after ≈ are worked out from the molar mass of the structure shown. Active and inactive are the calls of the source. No cut-off for these calls is given here.

On to `O=C(CO[N+](=O)[O-])NNC(=O)c1ccc(NCC(O)CN2C(=O)/C(=C/c3ccc(O)cc3)S/C2=N/c2ccccc2)cc1` (stereo unspecified), for which the Activity in the test with Rattus norvegicus [1] is on record as 76; in the test on Rattus norvegicus [2], 56.2; with Rattus norvegicus [3], 272.68; with Rattus norvegicus [4], 278.31; in the test on Rattus norvegicus [6], 56; in the test with Rattus norvegicus [7], 74.8. Further, the Activity is 258.51 in the test on Rattus norvegicus [8]; 54.8 in the test on Rattus norvegicus [9]; 77.31 mmHg in the test on Rattus norvegicus [10]; 20.4 in the test on Rattus norvegicus [11]; 21.4 with Rattus norvegicus [12]; 63.34 mmHg in the test with Rattus norvegicus [13]. Besides, the Activity turned out to be 55.2 in the test with Rattus norvegicus [15]; 74.4 in the test with Rattus norvegicus [16]; 77.2 in the test with Rattus norvegicus [17]; 20.6 in the test with Rattus norvegicus [18]; 22.4 in the test on Rattus norvegicus [19]; 290.03 with Rattus norvegicus [20]. Also, the figures for the Activity in the test on Rattus norvegicus [21] and in the test with Rattus norvegicus [22] were 79.52 mmHg and 68.96 mmHg, respectively. Further, the “% NO release” value in the test filed under Rattus norvegicus [5] stood at 0.3%. Moreover, in the test with Rattus norvegicus [14], the EC50 worked out at 32.4 µg/mL (≈ 53.3 µM). Further, the outcome with Rattus norvegicus [23] was Active.
On to `O=C(CO[N+](=O)[O-])NNC(=O)c1ccc(NCC(O)CN2C(=O)/C(=C/c3ccccc3)S/C2=N/c2ccccc2)cc1` (stereo unspecified), for which the Activity in the test on Rattus norvegicus [1] was 63.2; with Rattus norvegicus [2], 54.2; with Rattus norvegicus [3], 269.11; with Rattus norvegicus [4], 291.8; with Rattus norvegicus [6] it was 53.6; with Rattus norvegicus [7], 81.8. For the same compound, the Activity in the test on Rattus norvegicus [8] is 276.83; in the test with Rattus norvegicus [9] it was 55.4; in the test with Rattus norvegicus [10] it was 71.29 mmHg; with Rattus norvegicus [11], 19.4; in the test with Rattus norvegicus [12], 21.2; with Rattus norvegicus [13], 67.54 mmHg. The Activity turned out to be 52.2 with Rattus norvegicus [15]; 86.2 in the test on Rattus norvegicus [16]; 84.6 with Rattus norvegicus [17]; 21.6 in the test on Rattus norvegicus [18]; 20.6 in the test on Rattus norvegicus [19]; 292.18 in the test on Rattus norvegicus [20]. Further, the Activity in the test on Rattus norvegicus [21] is on record as 78.67 mmHg; in the test with Rattus norvegicus [22], 62.21 mmHg. Moreover, the “% NO release” value in the test filed under Rattus norvegicus [5] was found to be 0.33%. Also, the EC50 in the test on Rattus norvegicus [14] was 34.7 µg/mL (≈ 58.7 µM). Also, in the test with Rattus norvegicus [23], the result was Active.
